PubChem BioAssay
The source made the active and inactive calls.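 How the source made its calls, unless noted: active means viability at or below 30% in both replicate assays; inconclusive means viability at or below 30% in just one of the two assays; inactive means the rest.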

How the values were obtained:
[1] = reducers of endogenous Her2 protein level, primary screen, SKBR3 breast tumor cells, AlphaScreen, ATP viability (AID 461;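 active means Her2 level under about 52% in both replicate screens, with viability over 70% of control, limit read from the data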;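 on Her2 level: lower value means less Her2 protein in the cells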;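 on viability: percent of carrier control wells set as 100% viability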); conditions: 18-24 h, measured here: SKBR3 viability, ATP luminescence, at 10 µM
[2] = biological target: Receptor tyrosine-protein kinase erbB-2 (Homo sapiens) (UniProt P04626); assay: as above; conditions: 18-24 h, at 10 µM, stronger effect = lower value
Sequence of Receptor tyrosine-protein kinase erbB-2 (Homo sapiens) (P04626 whole entry, looked up): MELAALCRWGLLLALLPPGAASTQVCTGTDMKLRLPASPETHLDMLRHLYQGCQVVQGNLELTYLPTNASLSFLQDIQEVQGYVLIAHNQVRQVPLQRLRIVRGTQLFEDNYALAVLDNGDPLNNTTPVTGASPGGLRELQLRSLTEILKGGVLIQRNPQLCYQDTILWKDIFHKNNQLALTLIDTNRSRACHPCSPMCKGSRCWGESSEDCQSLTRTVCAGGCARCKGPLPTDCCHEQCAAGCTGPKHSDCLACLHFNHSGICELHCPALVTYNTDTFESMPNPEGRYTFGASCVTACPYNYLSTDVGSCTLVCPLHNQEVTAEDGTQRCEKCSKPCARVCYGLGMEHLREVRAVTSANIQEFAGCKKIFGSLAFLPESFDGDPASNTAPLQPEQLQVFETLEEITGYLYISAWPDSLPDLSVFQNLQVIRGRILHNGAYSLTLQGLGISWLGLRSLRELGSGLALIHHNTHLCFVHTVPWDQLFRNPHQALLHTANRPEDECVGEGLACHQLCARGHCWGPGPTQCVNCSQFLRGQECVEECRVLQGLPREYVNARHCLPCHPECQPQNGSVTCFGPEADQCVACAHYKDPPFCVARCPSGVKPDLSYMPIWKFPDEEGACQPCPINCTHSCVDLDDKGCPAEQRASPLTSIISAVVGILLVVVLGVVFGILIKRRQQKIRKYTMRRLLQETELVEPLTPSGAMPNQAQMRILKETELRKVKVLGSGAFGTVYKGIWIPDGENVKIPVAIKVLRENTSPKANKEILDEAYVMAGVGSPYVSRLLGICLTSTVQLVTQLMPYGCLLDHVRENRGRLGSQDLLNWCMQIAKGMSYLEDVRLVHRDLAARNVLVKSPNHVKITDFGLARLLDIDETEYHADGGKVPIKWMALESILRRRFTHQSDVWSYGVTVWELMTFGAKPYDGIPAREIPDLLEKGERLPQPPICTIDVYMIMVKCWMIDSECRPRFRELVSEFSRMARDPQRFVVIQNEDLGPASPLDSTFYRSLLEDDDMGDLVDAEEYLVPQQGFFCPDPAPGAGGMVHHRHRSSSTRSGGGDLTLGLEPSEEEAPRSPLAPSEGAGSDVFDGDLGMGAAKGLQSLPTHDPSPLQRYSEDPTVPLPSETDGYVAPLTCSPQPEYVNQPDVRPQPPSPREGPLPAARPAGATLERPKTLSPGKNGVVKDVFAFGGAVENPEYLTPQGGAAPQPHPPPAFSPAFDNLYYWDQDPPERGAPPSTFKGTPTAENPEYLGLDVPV

[3] = SK-BR-3 cell growth inhibitors, pilot screen, 24 h, human (AID 572;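 active means viability at or below 10% of carrier control in both of two separate runs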;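 further: compound exposure lasted between 18 and 24 h rather than exactly 24 h; 100% = carrier-treated control wells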); conditions: SK-BR-3 viability, CellTiter-Glo luminescence, at 10 µM, stronger effect = lower value
[4] = HUVEC growth inhibition – cell-based, human, primary screen (AID 575); conditions: HUVEC proliferation, CellTiter-Glo luminescence, 72 h; at 10 µM; stronger effect = lower value;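 further: 100% = median of untreated cell wells with 0.1% DMSO on each plate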
How it was run: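 system = HUVEC primary cells | amount = 1250 cells/well | buffer or medium = supplemented EBM, 2% fetal bovine serum | dosing = single-point 10 µM, DMSO 0.1% final | times = 72 h compound incubation | detection = CTG luminescence | read-out = % viability relative to median vehicle-well signal on each plate | control set = vehicle and MePR control wells | format = collagen-coated 384-well format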

[5] = growth inhibitors of H69AR lung tumor, primary screen, human, duplicate replicates (AID 580;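 active means viability at or under a set limit in both replicates, limit being median viability minus 3 SD, cut at about 48% in these data, passing the limit was not always enough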;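 further: 100% = mean luminescence of untreated wells and 0% = no signal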); conditions: H69AR lung tumor cells viability, ATP luminescence, 72 h; at 10 µM; stronger effect = lower value
[6] = reversal of MRP1-mediated doxorubicin resistance, pilot screen, H69AR cells, doxorubicin co-treatment (AID 601;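 active means viability loss from added drug above about 55%, and viability with drug at most 40%, in both replicates, limit read from the data, passing the limit was not always enough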); conditions: CellTiter-Glo, 72 h, at 10 µM; for differential viability (reversal): stronger effect = higher value
[7] = 384-well plate pilot, post-Golgi transport modulator project, inhibition of yeast transport mutant growth (AID 636; in the data active means inhibition above about 31%); conditions: absorbance 615 nm, about 18 h, stronger effect = higher value
[8] = growth suppression of yeast trafficking mutant, preliminary HTS, modulators of trafficking downstream of Golgi apparatus project, 1536-format plate, OD 615 nm (AID 637; in the data active means inhibition above about 30%); conditions: yeast transport mutant growth, absorbance 615 nm, 18 h; stronger effect = higher value
[9] = H69AR cells + 2 uM doxorubicin, measured here: viability with 2 uM doxorubicin, stronger effect = lower value
[10] = H69AR cells, compound alone cytotoxicity

## COc1cc(NC(=O)Cc2cccs2)ccc1-n1cnnn1
[1]
  viability: 97%
[2]
  Her2 level: 95.5% (inactive)
[3]
  viability: 97% (inactive)
[4]
  viability: 97% (inactive)
[5]
  viability: 102% (inactive)
[6]; H69AR cells + 2 uM doxorubicin
  differential viability (reversal): 7.88% (inactive)
[6]; [9]
  viability: 94.4%
[6]; [10]
  viability: 102%
[7]
  inhibition: -6.13% (inactive)
[8]
  inhibition: 1.29% (inactive)

## Cc1cc(-c2ccc(F)cc2)nc2cc(C(N)=O)nn12
[1]
  viability: 94.5%
[2]
  Her2 level: 104% (inactive)
[3]
  viability: 94.5% (inactive)
[4]
  viability: 84.6% (inactive)
[5]
  viability: 87.6% (inactive)
[6]; H69AR cells + 2 uM doxorubicin
  differential viability (reversal): -1.99% (inactive)
[6]; [9]
  viability: 89.6%
[6]; [10]
  viability: 87.6%
[7]
  inhibition: -2.47% (inactive)
[8]
  inhibition: 17.3% (inactive)

## Cc1cccc(NC(=O)Cn2c(=O)n(C)c3ccccc32)c1
[1]
  viability: 100%
[2]
  Her2 level: 90.5% (inactive)
[3]
  viability: 100% (inactive)
[4]
  viability: 100% (inactive)
[5]
  viability: 102% (inactive)
[6]; H69AR cells + 2 uM doxorubicin
  differential viability (reversal): 9.13% (inactive)
[6]; [9]
  viability: 92.9%
[6]; [10]
  viability: 102%
[7]
  inhibition: -3.33% (inactive)
[8]
  inhibition: -2.7% (inactive)

## CCC(=O)N1CCN=C1SCc1ccc(Cl)cc1
[1]
  viability: 90%
[2]
  Her2 level: 93.5% (inactive)
[3]
  viability: 90% (inactive)
[4]
  viability: 77.3% (inactive)
[5]
  viability: 95.1% (inactive)
[6]; H69AR cells + 2 uM doxorubicin
  differential viability (reversal): 10.8% (inactive)
[6]; [9]
  viability: 84.3%
[6]; [10]
  viability: 95.1%
[7]
  inhibition: 1.04% (inactive)
[8]
  inhibition: 31.5% (active)

## CCOC(=O)N1CCN(C(=O)COc2ccc(Br)cc2Cl)CC1
[1]
  viability: 96%
[2]
  Her2 level: 112% (inactive)
[3]
  viability: 96% (inactive)
[4]
  viability: 117% (inactive)
[5]
  viability: 93.7% (inactive)
[6]; H69AR cells + 2 uM doxorubicin
  differential viability (reversal): 2.46% (inactive)
[6]; [9]
  viability: 91.2%
[6]; [10]
  viability: 93.7%
[7]
  inhibition: -1.17% (inactive)
[8]
  inhibition: -5.33% (inactive)

## O=C1CN(Cc2ccccc2)C(=NCc2ccco2)S1
[1]
  viability: 97%
[2]
  Her2 level: 74% (inactive)
[3]
  viability: 97% (inactive)
[4]
  viability: 97.7% (inactive)
[5]
  viability: 86.7% (inactive)
[6]; H69AR cells + 2 uM doxorubicin
  differential viability (reversal): 4.9% (inactive)
[6]; [9]
  viability: 81.8%
[6]; [10]
  viability: 86.7%
[7]
  inhibition: -6.49% (inactive)
[8]
  inhibition: 2.95% (inactive)

## CC(=O)c1coc2ccc(OCC(=O)O)cc12
[1]
  viability: 104%
[2]
  Her2 level: 90.5% (inactive)
[3]
  viability: 104% (inactive)
[4]
  viability: 105% (inactive)
[5]
  viability: 98% (inactive)
[6]; H69AR cells + 2 uM doxorubicin
  differential viability (reversal): 5.29% (inactive)
[6]; [9]
  viability: 92.7%
[6]; [10]
  viability: 98%
[7]
  inhibition: -4% (inactive)
[8]
  inhibition: -4.26% (inactive)

## Cc1ccc(S(=O)(=O)N2CCCC(C(=O)NC3=NCCS3)C2)cc1 (stereo not given)
[1]
  viability: 97.5%
[2]
  Her2 level: 78.5% (inactive)
[3]
  viability: 97.5% (inactive)
[4]
  viability: 83% (inactive)
[5]
  viability: 91.8% (inactive)
[6]; H69AR cells + 2 uM doxorubicin
  differential viability (reversal): 6.39% (inactive)
[6]; [9]
  viability: 85.4%
[6]; [10]
  viability: 91.8%
[7]
  inhibition: -6.67% (inactive)
[8]
  inhibition: 2.62% (inactive)

## CC(Oc1ccccc1)C(=O)N1CCCc2ccccc21 (stereo not given)
[1]
  viability: 101%
[2]
  Her2 level: 104% (inactive)
[3]
  viability: 101% (inactive)
[4]
  viability: 95.4% (inactive)
[5]
  viability: 94.3% (inactive)
[6]; H69AR cells + 2 uM doxorubicin
  differential viability (reversal): 4.51% (inactive)
[6]; [9]
  viability: 89.8%
[6]; [10]
  viability: 94.3%
[7]
  inhibition: -1.76% (inactive)
[8]
  inhibition: -4.33% (inactive)

## O=C(Nc1ccc2c(c1)OCO2)C1CCCN1C(=O)Nc1ccccc1F (stereo not given)
[1]
  viability: 110%
[2]
  Her2 level: 90% (inactive)
[3]
  viability: 110% (inactive)
[4]
  viability: 104% (inactive)
[5]
  viability: 96.2% (inactive)
[6]; H69AR cells + 2 uM doxorubicin
  differential viability (reversal): 8.28% (inactive)
[6]; [9]
  viability: 87.9%
[6]; [10]
  viability: 96.2%
[7]
  inhibition: -2.89% (inactive)
[8]
  inhibition: -3.97% (inactive)

## CCCCN(Cc1cc2cc(OC)ccc2[nH]c1=O)C(=O)COc1ccccc1
[1]
  viability: 73%
[2]
  Her2 level: 79% (inactive)
[3]
  viability: 73% (inactive)
[4]
  viability: 108% (inactive)
[5]
  viability: 93.6% (inactive)
[6]; H69AR cells + 2 uM doxorubicin
  differential viability (reversal): -4.48% (inactive)
[6]; [9]
  viability: 98.1%
[6]; [10]
  viability: 93.6%
[7]
  inhibition: -0.13% (inactive)
[8]
  inhibition: 0.82% (inactive)

## CN(C)c1nc(Nc2ccc(Cl)cc2)nc(OCC#N)n1
[1]
  viability: 105%
[2]
  Her2 level: 80.5% (inactive)
[3]
  viability: 105% (inactive)
[4]
  viability: 63.2% (inactive)
[5]
  viability: 81.8% (inactive)
[6]; H69AR cells + 2 uM doxorubicin
  differential viability (reversal): -14.6% (inactive)
[6]; [9]
  viability: 96.3%
[6]; [10]
  viability: 81.8%
[7]
  inhibition: -0.26% (inactive)
[8]
  inhibition: 11% (inactive)

## COCCCNC(=O)c1ccc2c(c1)OCO2
[1]
  viability: 96.5%
[2]
  Her2 level: 93.5% (inactive)
[3]
  viability: 96.5% (inactive)
[4]
  viability: 89.9% (inactive)
[5]
  viability: 89.8% (inactive)
[6]; H69AR cells + 2 uM doxorubicin
  differential viability (reversal): -1.48% (inactive)
[6]; [9]
  viability: 91.3%
[6]; [10]
  viability: 89.8%
[7]
  inhibition: -2.76% (inactive)
[8]
  inhibition: 5.74% (inactive)

## COc1cc2c(cc1OC)-c1cc(OCc3cccnc3)nc(=O)n1CC2
[1]
  viability: 92%
[2]
  Her2 level: 106% (inactive)
[3]
  viability: 92% (inactive)
[4]
  viability: 99.7% (inactive)
[5]
  viability: 92.9% (inactive)
[6]; H69AR cells + 2 uM doxorubicin
  differential viability (reversal): 2.05% (inactive)
[6]; [9]
  viability: 90.8%
[6]; [10]
  viability: 92.9%
[7]
  inhibition: -3.73% (inactive)
[8]
  inhibition: 9.19% (inactive)

## O=C(c1ccc2ccccc2n1)N1CCN(c2ccccc2)CC1
[1]
  viability: 88.5%
[2]
  Her2 level: 86% (inactive)
[3]
  viability: 88.5% (inactive)
[4]
  viability: 100% (inactive)
[5]
  viability: 112% (inactive)
[6]; H69AR cells + 2 uM doxorubicin
  differential viability (reversal): 13.8% (inactive)
[6]; [9]
  viability: 98.6%
[6]; [10]
  viability: 112%
[7]
  inhibition: -4.19% (inactive)
[8]
  inhibition: -3.61% (inactive)
